Results: ChEMBL document CHEMBL4513216, “Probing the Open Global Health Chemical Diversity Library for Multistage-Active Starting Points for Next-Generation Antimalarials” (ACS Infect Dis, 2020)

Assay: Toxicity liver stage against HepG2, at 10uM
Assay type: cell-based
Parameters: test concentration 10 uM, cell line HepG2-A16-CD81EGFP
Details: human, HepG2-A16-CD81EGFP cells; read-out: INHIBITION
Method in brief: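 Uninfected HepG2-A16-CD81EGFP cells, 3 × 10^3 per well, 1536-well, plated on prespotted compound at 10 μM final, parasite-free screening media added to match infected plates; puromycin 10 μM positive, DMSO 0.5% negative; run in parallel with 48 h PbLuc assay at 37 °C, 5% CO2; viability by CellTiter-Glo luminescence, normalized to controls.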

Row | SMILES | cytotoxicity at 10 µM
1 | CCN(CCC(F)(F)F)S(=O)(=O)c1cccc(F)c1C#N | -3.77%
2 | Nc1cccnc1N1CCCCCC1 | 4.45%
3 | Cc1cc2nc(C(C)C)cc(NC(C)c3nncn3C)n2n1 (configuration not stated) | 2.83%
4 | CCN(Cc1noc(CC(C)C)n1)Cc1ccccc1C | -50.8%
5 | COc1c(C2CCCN2C(=O)Cc2c(C)noc2C)c(C)nn1C (configuration not stated) | -12.9%
6 | Cc1scc(C(=O)N2CCC3(CCCN(C)C3=O)C2)c1-c1ccccc1 (configuration not stated) | -6.05%
7 | CN(CC(=O)N1CCCN(Cc2cscn2)CC1)c1cnccn1 | -7.81%
8 | O=C(Nc1ccc(S(=O)(=O)Nc2ccccc2)cc1)N1CCCC1 | 10.9%
9 | CN1CCOCC2(CCCN(C(=O)c3ccccc3F)C2)C1 (configuration not stated) | -91.4%
10 | Cc1nc(CN2CCCC23CCN(c2nc4ccccc4s2)CC3)co1 | -1.99%
11 | CC(Cc1cccc(F)c1)NCc1cnc(N2CCN(C)CC2)nc1 (configuration not stated) | -5.44%
12 | CCO[C@@H]1CCN(C(=O)c2ccc[nH]2)[C@@H]1Cc1cnn(C)c1 | 1.44%
13 | CCn1ccnc1CN1CCCN(CC2CC2)C(C(C)C)C1 (configuration not stated) | 2.63%
14 | CC(O)c1cn(Cc2ccccc2)nn1 (configuration not stated) | 7.62%
15 | Cc1cc(Cl)c2c(c1)C1(NC(=O)c3cccnc3N1)C(=O)N2 (configuration not stated) | 4.97%
16 | OC1(CN2CCOC(Cn3cccn3)C2)CCCCC1 (configuration not stated) | -6.11%
17 | Cc1cccc(CS(=O)(=O)CC(=O)NCCCOC(C)C)c1 | -5.15%
18 | CN1CCCC1c1cncc(C(=O)NCCN2CCCCC2)n1 (configuration not stated) | 0.388%
19 | CN(C)C(=O)c1cccnc1-c1ccc2c(c1)OCCO2 | 5.73%

Row | SMILES | cytotoxicity at 10 µM
20 | Cc1csc(-c2cccc(NC(=O)NCC(C)(C)C(N)=O)c2)n1 | -4.25%
21 | Cc1ccc(CNC(=O)CN2CCCC(Cn3cncn3)C2)s1 (configuration not stated) | -1.78%
22 | CCN1CCCn2c(nc(CNC(=O)c3ccsc3)cc2=O)C1 | 1.16%
23 | c1cc2c(cc1Cn1cc(C3CCOC3)nn1)OCO2 (configuration not stated) | 3.86%
24 | O=C(NCC1CC1)C1CN(C(=O)c2cccs2)CC12CCOCC2 (configuration not stated) | -14%
25 | c1ccc2ncc(CC3CCNCC3)cc2c1 | 1.8%
26 | COc1cc2c(cc1CN1CCC3(CCCN(C)C3=O)C1)OCCO2 (configuration not stated) | 6.33%
27 | COC(=O)NCC(=O)N1CCC(Oc2cccc(C)c2)CC1 | -0.555%
28 | CC(=O)NCCNC(=O)c1sccc1Br | 4.2%
29 | COc1cc(N2CCC3(CC2)C(c2ccncc2)CC(=O)N3C)ncn1 (configuration not stated) | -107%
30 | COCC1N(C(=O)c2ccc3c(c2)OCCCO3)C2CCC1(O)CC2 (configuration not stated) | -5.3%
31 | CN(Cc1cccc(C#N)c1)Cc1nc2c(cnn2C)c(=O)[nH]1 | -8.7%
32 | N#Cc1cn(C2CC2)c(=O)n(Cc2ncc(-c3cccs3)o2)c1=O | 14.8%
33 | Cc1nnn2c1COCC(CNC(=O)c1cnoc1C)C2 (configuration not stated) | -2.69%
34 | Cc1cnn(CC(C)NCCc2cccs2)c1 (configuration not stated) | -1.52%
35 | CC(C)OCCCNC(=O)c1ccc(-c2ccco2)[nH]c1=O | -4.45%
36 | Cc1ccccc1S(=O)(=O)NC(=O)C1(c2ccccc2)CCC1 | -6.9%
37 | CCn1ncc(NC(=O)c2cc(C3CC3)nc3c2c(C)nn3C)c1C | -3.32%
38 | CCn1nc(C)c2nnn(CC(=O)Nc3cccc(C)c3)c(=O)c21 | 10.1%

Row | SMILES | cytotoxicity at 10 µM
39 | CC(C)CC(=O)N1CC(=O)c2sc(Nc3ccc(F)cc3)nc2C1 | -2.28%
40 | CC1=N[C@@]2(CC[C@@H]3CN(C(=O)NCCc4ccccc4)C[C@@H]32)C(=O)N1 | -75.4%
41 | Cc1cc(C(=O)N2C[C@@H](C(=O)O)[C@H](C(C)C)C2)cs1 | -10.4%
42 | Cc1ccc2c(c1)CN(CC(=O)NCCc1ccc(F)cc1)CC(C)O2 (configuration not stated) | 1.54%
43 | CCn1cc(CN2C[C@@H]3CC[C@H]2CN(C(=O)c2ccncc2)C3)cn1 | 10.2%
44 | CN(Cc1cccc(OC(F)(F)F)c1)C(=O)c1cnsn1 | 0.963%
45 | Cc1ccc(C(=O)Nc2cn[nH]c2)cc1C | 0.762%
46 | O=C(Nc1ccc2occc2c1)N1CCCC(O)(CO)CC1 (configuration not stated) | -0.735%
47 | Cc1noc(C)c1CCCNc1cnccn1 | 10.2%
48 | Cc1cc2nc(CO[C@H]3CN(CC4CC4)C[C@H]3F)[nH]c2cc1C | 1.04%
49 | O=S(=O)(NCC1OCCc2cn(Cc3ccccn3)nc21)C1CC1 (configuration not stated) | -143%
50 | CNS(=O)(=O)c1cccc(S(=O)(=O)Nc2ncc(C)s2)c1 | -4.79%
51 | CCC[C@@H]1CN(Cc2cc(OC)c3c(c2)OCO3)C[C@H]1C(=O)O | -0.778%
52 | O=C(NCc1ccco1)[C@@]12CCO[C@@H]1CCN(CCN1CCCC1)C2 | -3.47%
53 | CC(C)C1CN(c2cccc(C#N)n2)CCCN1CC1CC1 (configuration not stated) | -6.55%
54 | Cn1cccc1C(=O)N1CC[C@@]2(O)CCN(S(C)(=O)=O)C[C@H]2C1 | -10.7%
55 | COCCOc1ncccc1C(=O)N(C)c1ccc(OC)c(OC)c1 | -46.7%
56 | CC(C)[C@H](CO)Nc1nccc(-c2c[nH]nc2-c2ccncc2)n1 | -4.66%
57 | COCCNC(=O)N1CCN(C(=O)Cc2ccccc2F)CC1 | -8.85%
